The record followed here is ChEMBL document CHEMBL2157900, “Design, synthesis and in vitro activities on anti-platelet aggregation of 4-methoxybenzene-1,3-isophthalamides” (Bioorg Med Chem Lett, 2012).

Each structure is given as a SMILES string.

Test [1] can be described thus: Antiplatelet activity against rat platelet rich plasma assessed as inhibition of ADP-induced platelet aggregation after 2 mins by Born test method. The test is classed as functional. The gist of the method: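 Rat blood was collected into 3.8% sodium citrate (1:9, v/v). Platelet-rich plasma was obtained by centrifugation at room temperature for 10 min (500–800 rpm). Platelet-poor plasma, made by spinning PRP at room temperature for 15 min (3000 rpm), set zero. Compound was incubated with PRP for 2 min, then aggregation was stimulated with ADP and read on an aggregometer. Results are given as percentage inhibition and IC50.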

Test [2] has as its system Platelet. The experiment in a line: Ratio of picotamide IC50 to compound IC50 for rat platelet rich plasma assessed as inhibition of ADP-induced platelet aggregation. The class given is functional.

As to `COc1ccc(C(=O)Nc2ccccc2F)cc1C(=O)Nc1ccccc1F`, the IC50 (as a rule, the concentration at which inhibition is half-maximal) in test [1] was determined as 860 nM.

For the compound `COc1ccc(C(=O)Nc2ccccc2Br)cc1C(=O)Nc1ccccc1Br`, the IC50 in test [1] came to 660 nM.

`COc1ccc(C(=O)Nc2ccccc2I)cc1C(=O)Nc1ccccc1I`: the half-maximal inhibitory concentration (IC50) in test [1] is 300 nM.

Consider `COc1ccc(C(=O)Nc2ccccc2Cc2ccccc2)cc1C(=O)Nc1ccccc1Cc1ccccc1`, for which the “Ratio IC50” value in test [2] turned out to be 10. Also, the IC50 in test [1] is 20 nM.

As for `COc1ccc(C(=O)Nc2ccccc2CC#N)cc1C(=O)Nc1ccccc1CC#N`, the IC50 in test [1] was determined as 590 nM.

With `COc1cccc(NC(=O)c2ccc(OC)c(C(=O)Nc3cccc(OC)c3)c2)c1`, the IC50 in test [1] was determined as 490 nM.

Turning to `CCOc1cccc(NC(=O)c2ccc(OC)c(C(=O)Nc3cccc(OCC)c3)c2)c1`, the IC50 in test [1] was 810 nM.

For the compound `COc1ccc(C(=O)Nc2ccc(F)cc2)cc1C(=O)Nc1ccc(F)cc1`, the IC50 in test [1] was 600 nM.

In the case of `COc1ccc(C(=O)Nc2ccc(Br)cc2)cc1C(=O)Nc1ccc(Br)cc1`, the IC50 in test [1] worked out at 510 nM.

In the case of `COc1ccc(C(=O)Nc2ccc(I)cc2)cc1C(=O)Nc1ccc(I)cc1`, in test [1], the IC50 was found to be 490 nM.

As for `COc1ccc(C(=O)Nc2ccc([N+](=O)[O-])cc2)cc1C(=O)Nc1ccc([N+](=O)[O-])cc1`, the concentration for half-maximal inhibition (IC50) in test [1] amounted to 750 nM.

As for `COc1ccc(C(=O)Nc2ccc(C)cc2)cc1C(=O)Nc1ccc(C)cc1`, the half-inhibitory concentration (IC50) in test [1] came out at 640 nM.

Turning to `COc1ccc(C(=O)Nc2ccc(C(C)=O)cc2)cc1C(=O)Nc1ccc(C(C)=O)cc1`, the IC50 in test [1] came out at 670 nM.

For `CCCCOc1ccc(NC(=O)c2ccc(OC)c(C(=O)Nc3ccc(OCCCC)cc3)c2)cc1`, the IC50 in test [1] is 490 nM.

As to `COc1ccc(C(=O)Nc2ccccc2)cc1C(=O)Nc1ccccc1`, the IC50 in test [1] was determined as 770 nM.

As to `COc1ccc(C(=O)NCc2ccccc2)cc1C(=O)NCc1ccccc1`, the IC50 in test [1] stood at 580 nM.

As to `COc1ccc(C(=O)NCCc2ccccc2)cc1C(=O)NCCc1ccccc1`, in test [1], the half-maximal inhibitory concentration (IC50) was determined as 240 nM.

With `COc1ccc(C(=O)NCc2cccnc2)cc1C(=O)NCc1cccnc1` [PICOTAMIDE], in test [1], the IC50 is 760 nM.
